Measurements published in ChEMBL document CHEMBL3112403, “Design, synthesis and evaluation of second generation MurF inhibitors based on a cyanothiophene scaffold” (Eur J Med Chem, 2014).
Values belong to the molecule of their own block, whether it stands above or below them.

Key:
[1] = test system: Staphylococcus aureus; assay: Antibacterial activity against Staphylococcus aureus SH1000 assessed as growth inhibition by broth microdilution method; type: functional
Procedure, shortened: (§1)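 MICs by broth microdilution in Mueller-Hinton broth following CLSI guidelines.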

[2] = test system: Escherichia coli; assay: Antibacterial activity against Escherichia coli SM1411 harboring acrAB deletion mutant assessed as growth inhibition by broth microdilution method; type: functional
Procedure, shortened: (§2)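 MIC by broth microdilution in Mueller-Hinton broth following CLSI guidelines. ES100 is the tolC derivative of AB734, and SM1411 is the acrAB derivative of 1411; both are efflux-deficient E. coli strains. Growth inhibition was read as the minimum inhibitory concentration.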

[3] = test system: Escherichia coli; assay: Antibacterial activity against Escherichia coli AB734 assessed as growth inhibition by broth microdilution method; type: functional; procedure, shortened: as §1
[4] = test system: Escherichia coli; assay: Antibacterial activity against Escherichia coli 1411 assessed as growth inhibition by broth microdilution method; type: functional; procedure, shortened: as §1
[5] = test system: Escherichia coli; assay: Antibacterial activity against Escherichia coli 1411 assessed as growth inhibition by broth microdilution method in presence of polymyxin B nonapeptide; type: functional
Procedure, shortened: (§3)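 Broth microdilution MIC in Mueller-Hinton broth per CLSI, run with 4 µg/mL polymyxin B nonapeptide to permeabilize the outer membrane.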

[6] = Inhibition of Escherichia coli MurF ligase using D-Ala-D-Ala as substrate after 15 mins by malachite green assay
Procedure, shortened: (§4)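 After 15 min at 37 °C, Biomol reagent was added and phosphate read at 650 nm, in duplicate. RA was taken relative to a 5% DMSO control. IC50 was taken as the concentration giving 50% RA, from seven concentrations.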

[7] = biological target: T1, UDP-N-acetylmuramoyl-tripeptide--D-alanyl-D-alanine ligase (Streptococcus pneumoniae, UniProt Q9ZHC3); assay: Inhibition of Streptococcus pneumoniae MurF ligase using D-Ala-D-Ala as substrate after 15 mins by malachite green assay
T1 sequence (Q9ZHC3 whole entry): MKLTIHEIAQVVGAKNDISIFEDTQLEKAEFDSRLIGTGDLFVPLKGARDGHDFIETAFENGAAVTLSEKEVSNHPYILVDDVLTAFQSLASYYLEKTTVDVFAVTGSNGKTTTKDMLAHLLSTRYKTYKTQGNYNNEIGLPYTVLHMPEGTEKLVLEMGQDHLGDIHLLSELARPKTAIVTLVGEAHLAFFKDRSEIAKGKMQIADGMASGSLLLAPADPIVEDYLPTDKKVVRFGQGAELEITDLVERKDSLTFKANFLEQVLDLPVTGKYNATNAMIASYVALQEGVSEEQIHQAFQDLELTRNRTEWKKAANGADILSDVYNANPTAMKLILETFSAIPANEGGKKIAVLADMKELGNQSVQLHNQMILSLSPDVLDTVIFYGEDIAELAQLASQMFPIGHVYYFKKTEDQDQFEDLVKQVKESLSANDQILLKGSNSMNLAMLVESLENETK
Procedure, shortened: (§5)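 Purified S. pneumoniae MurF in 50 mM Hepes pH 8.0 with 50 mM MgCl2, 0.005% Triton X-114, 100 µM D-Ala-D-Ala, 50 µM UMtri-L-Lys and 250 µM ATP, with 5% DMSO final. After 15 min at 37 °C, Biomol reagent was added and absorbance read at 650 nm, in duplicate. RA was taken against a 5% DMSO control. IC50 was the 50% RA point from seven concentrations.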

[8] = test system: Escherichia coli; assay: Antibacterial activity against Escherichia coli ES100 harboring tolC deletion mutant assessed as growth inhibition by broth microdilution method; type: functional; procedure, shortened: as §2
[9] = test system: Escherichia coli; assay: Antibacterial activity against Escherichia coli AB734 assessed as growth inhibition by broth microdilution method in presence of polymyxin B nonapeptide; type: functional; procedure, shortened: as §3
[10] = biological target: T2, UDP-N-acetylmuramoyl-tripeptide--D-alanyl-D-alanine ligase (Streptococcus pneumoniae) (UniProt Q9ZHC3); assay: Inhibition of Streptococcus pneumoniae MurF ligase using D-Ala-D-Ala as substrate assessed as residual activity at 250 uM after 15 mins by malachite green assay; procedure, shortened: as §5
T2 sequence (whole entry): T1 sequence (Q9ZHC3 whole entry)

[11] = test system: Escherichia coli; assay: Inhibition of […] MurF ligase using D-Ala-D-Ala as substrate assessed as residual activity at 250 uM after 15 mins by malachite green assay; procedure, shortened: as §4

SMILES: COc1ccc(CN2CCc3c(sc(NC(=O)c4cc(OCCNC(=N)N)ccc4Cl)c3C#N)C2)cc1.Cl
MIC [1]: 32 µg/mL
MIC [2]: 32 µg/mL
MIC [3]: 32 µg/mL
MIC [4]: 32 µg/mL
MIC [5]: 32 µg/mL
IC50 [6]: 78 µM
IC50 [7]: 61 µM
MIC [8]: 8 µg/mL
MIC [9]: 32 µg/mL

SMILES: N#Cc1c(NC(=O)c2cc(OCCN)ccc2Cl)sc2c1CCN(Cc1ccc(C(=O)O)cc1)C2
MIC [1]: > 256 µg/mL
MIC [2]: > 256 µg/mL
MIC [3]: > 256 µg/mL
MIC [4]: > 256 µg/mL
MIC [5]: > 256 µg/mL
IC50 [6]: 336 µM
IC50 [7]: 663 µM
MIC [8]: > 256 µg/mL
MIC [9]: > 256 µg/mL

SMILES: Cl.N#Cc1c(NC(=O)c2cc(S(=O)(=O)NCCN)c(Cl)cc2Cl)sc2c1CCCC2
MIC [1]: > 256 µg/mL
MIC [2]: 128 µg/mL
MIC [3]: > 256 µg/mL
MIC [4]: > 256 µg/mL
MIC [5]: 128 µg/mL
IC50 [6]: 418 µM
IC50 [7]: 219 µM
MIC [8]: 64 µg/mL
MIC [9]: 128 µg/mL

Activity [10]: 87%
Activity [11]: 74%
SMILES: N#Cc1c(NC(=O)c2cc(OCC(N)=O)ccc2Cl)sc2c1CCCC2

SMILES: N#Cc1c(NC(=O)c2cc(OCCN)ccc2Cl)sc2c1CCN(Cc1ccc(-n3cnnn3)cc1)C2
MIC [1]: > 256 µg/mL
MIC [2]: > 256 µg/mL
MIC [3]: > 256 µg/mL
MIC [4]: > 256 µg/mL
MIC [5]: > 256 µg/mL
IC50 [6]: 83 µM
IC50 [7]: 454 µM
MIC [8]: > 256 µg/mL
MIC [9]: > 256 µg/mL

SMILES: COC(=O)c1ccc(CN2CCc3c(sc(NC(=O)c4cc(OCCNC(=O)C(F)(F)F)ccc4Cl)c3C#N)C2)cc1
MIC [1]: > 256 µg/mL
Activity [10]: 55%
MIC [2]: > 256 µg/mL
MIC [3]: > 256 µg/mL
MIC [4]: > 256 µg/mL
MIC [5]: > 256 µg/mL
IC50 [6]: 255 µM
MIC [8]: > 256 µg/mL
MIC [9]: > 256 µg/mL

IC50 [6]: 56 µM
IC50 [7]: 126 µM
SMILES: N#Cc1c(NC(=O)c2cccc(OCn3cc(Cl)cn3)c2)sc2c1CCC2

SMILES: Cl.N#Cc1c(NC(=O)c2cc(OCCNC(=N)N)ccc2Cl)sc2c1CCN(Cc1cccc(O)c1)C2
MIC [1]: 32 µg/mL
MIC [2]: 64 µg/mL
MIC [3]: 128 µg/mL
MIC [4]: 128 µg/mL
MIC [5]: 64 µg/mL
IC50 [6]: 143 µM
IC50 [7]: 117 µM
MIC [8]: 32 µg/mL
MIC [9]: 64 µg/mL

SMILES: N#Cc1c(NC(=O)c2cc(OCCCN)ccc2Cl)sc2c1CCCC2
MIC [1]: 128 µg/mL
MIC [2]: 32 µg/mL
MIC [3]: 64 µg/mL
MIC [4]: 64 µg/mL
MIC [5]: 32 µg/mL
IC50 [6]: 272 µM
IC50 [7]: 128 µM
MIC [8]: 32 µg/mL
MIC [9]: 32 µg/mL

SMILES: N#Cc1c(NC(=O)c2cc(OCCNC(=O)C(F)(F)F)ccc2Cl)sc2c1CCN(Cc1ccccc1)C2
MIC [1]: > 256 µg/mL
MIC [2]: > 256 µg/mL
MIC [3]: > 256 µg/mL
MIC [4]: > 256 µg/mL
MIC [5]: > 256 µg/mL
Activity [11]: 46%
IC50 [7]: 172 µM
MIC [8]: > 256 µg/mL
MIC [9]: > 256 µg/mL

SMILES: COC(=O)c1ccc(CN2CCc3c(sc(NC(=O)c4cc(OCCN)ccc4Cl)c3C#N)C2)cc1
MIC [1]: 128 µg/mL
MIC [2]: 64 µg/mL
MIC [3]: > 256 µg/mL
MIC [4]: > 256 µg/mL
MIC [5]: 64 µg/mL
IC50 [6]: 88 µM
IC50 [7]: 109 µM
MIC [8]: 32 µg/mL
MIC [9]: 64 µg/mL

SMILES: Cl.N#Cc1c(NC(=O)c2cc(OCCCNC(=N)N)ccc2Cl)sc2c1CCCC2
MIC [1]: > 256 µg/mL
MIC [2]: 16 µg/mL
MIC [3]: 32 µg/mL
MIC [4]: 32 µg/mL
MIC [5]: 32 µg/mL
IC50 [6]: 102 µM
IC50 [7]: 78 µM
MIC [8]: 8 µg/mL
MIC [9]: 32 µg/mL

SMILES: N#Cc1ccc(CN2CCc3c(sc(NC(=O)c4cc(OCCN)ccc4Cl)c3C#N)C2)cc1
MIC [1]: 128 µg/mL
MIC [2]: 64 µg/mL
MIC [3]: < 256 µg/mL
MIC [4]: < 256 µg/mL
MIC [5]: 64 µg/mL
IC50 [6]: 76 µM
IC50 [7]: 107 µM
MIC [8]: 32 µg/mL
MIC [9]: 64 µg/mL

SMILES: COc1ccc(CN2CCc3c(sc(NC(=O)c4cc(OCCNC(=O)C(F)(F)F)ccc4Cl)c3C#N)C2)cc1
MIC [1]: > 256 µg/mL
MIC [2]: > 256 µg/mL
MIC [3]: > 256 µg/mL
MIC [4]: > 256 µg/mL
MIC [5]: > 256 µg/mL
Activity [11]: 81%
IC50 [7]: 154 µM
MIC [8]: > 256 µg/mL
MIC [9]: > 256 µg/mL
